Experimental data as given in paper PMC11861226 (Journal of Cancer Research and Clinical Oncology, 2025).

Tests used:
[1] = ^68Ga-DOTA-PSMA micro-PET/CT imaging of 22Rv1 xenograft mice; type: in vivo, mouse; settings: mouse, tumor / non-tumor (muscle), iv, 3.7 MBq, total radioactivity
In short: (§1)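 Tracer was labelled with ⁶⁸Ga (generator eluted with 0.1 mol/l HCl) in sodium acetate buffer, pH 3–4, at 95 °C for 15 min. Male six-week-old nude mice bearing 22Rv1 xenografts received 3.7 MBq via the tail vein. Animal PET/CT imaging followed at multiple time points after injection to track tracer accumulation in tumour and surrounding organs.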

[2] = tested on: 22Rv1 Xenograft Mice; assay: as above; type: in vivo, mouse; settings: PET/CT imaging, 22Rv1 tumor
In short: as §1

[3] = ^68Ga-DOTA-PSMA organ biodistribution by γ-counter, 22Rv1 xenograft mice; type: in vivo; settings: mouse, tumor, iv, 3.7 MBq, total radioactivity
In short: (§2)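 Male six-week-old SPF nude mice: normal (n = 15), 22Rv1 xenograft (n = 12) or PC-3 xenograft (n = 12), with three animals per time point. Each received 3.7 MBq i.v. via the tail vein. Tracer was labelled with ⁶⁸Ga (generator eluted with 0.1 mol/l HCl) in sodium acetate, pH 3–4, at 95 °C for 15 min. Mice were killed by cervical dislocation; organs were excised, weighed and γ-counted for %ID/g. Mean ± SD.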

[4] = ^68Ga-DOTA-PSMA organ biodistribution by γ-counter, PC-3 xenograft mice; type: in vivo; settings: mouse, tumor, iv, 3.7 MBq, total radioactivity
In short: as §2

[5] = tested on: glioblastoma cancer cell nuclei; settings: glioblastoma patients; ref Ho et al. [2022]; cited from earlier work
[6] = ref Lamba et al. [2021]; Kondo et al. [2022]; Järvinen et al. [2023]; cited from earlier work

For `O=C(O)CC[C@H](NC(=O)N[C@@H](CCCCNC(=O)[C@H](Cc1ccc2ccccc2c1)NC(=O)CCCCCNC(=O)CN1CCN(CC(=O)O)CCN(CC(=O)O)CCN(CC(=O)O)CC1)C(=O)O)C(=O)O` [^68Ga-DOTA-PSMA, metal not drawn], the tissue to tissue ratio at 2 h [1] was 6.95 ± 0.6, the “time of peak radiotracer uptake post-injection” value [2] was 2 h and the tissue uptake at 2 h [3] was 27.1 ± 2.55 %ID/g. For the same molecule, the tissue uptake at 2 h [4] was 6.23 ± 0.79 %ID/g.
In the case of `O=C([O-])CN(CCN(CC(=O)[O-])CC(=O)O)CCN(CC(=O)[O-])CC(=O)O.[Gd+3]` [^157Gd-DTPA], the “cancer cell nuclei found to contain the agent” value [5] is given as 6.1%.
For `N[C@@H](Cc1ccc(B(O)O)cc1)C(=O)O` [BPA, Boronophenylalanine], the water solubility [6] is given as “poor water solubility”.
In the case of “Sodium mercaptoundecahydro-closo-dodecaborate [BSH]”, the water solubility [6] is listed as “more water-soluble”.
